The test system of one test is P388. The test is described as follows: Cytotoxicity against mouse P388 cells by microculture tetrazolium-formazan method. The class given is functional, cell-based. A digest of the protocol:
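Murine P388 leukemia cells were assayed by the microculture tetrazolium–formazan method, and the IC50 was reported as the cytotoxicity value.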

In another test the test system is A549. Kind of test: Cytotoxicity against human A549 cells by sulforhodamine B dye-staining method. The class given is functional, cell-based. A digest of the protocol: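 Human lung cancer A549 cells were stained with sulforhodamine B dye, and the IC50 was reported as the cytotoxicity value.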
On the technique in general: The SRB assay estimates cell density from bound dye.

Structures are written as SMILES.

Turning to `CN(C)CCN1C(=O)c2cccc3cccc1c23`, the IC50 in the test on P388 is 79.4 µmol; with A549, 300 µmol.

Consider `CN(C)CCCN1C(=O)c2cccc3cccc1c23`, for which the values for the IC50 in the test with P388 and in the test with A549 were 7.76 µmol and 22.9 µmol, respectively.

On to `CN(C)CCNCCN1C(=O)c2cccc3cccc1c23`, for which the IC50 with P388 came out at 1.69 µmol; in the test on A549, 0.489 µmol.

With `O=C1c2ccc([N+](=O)[O-])c3cccc(c23)N1CCCl`, the figures for the IC50 with P388 and in the test on A549 were 17.8 µmol and 52.5 µmol, respectively.

On to `O=C1c2cccc3cccc(c23)N1CCNCCN1C(=O)c2cccc3cccc1c23`, for which the IC50 with P388 is 13.8 µmol; in the test with A549, 29.5 µmol.

Values taken from ChEMBL document CHEMBL1146316, “Novel antitumor agent family of 1H-benzo[c,d]indol-2-one with flexible basic side chains: synthesis and biological evaluation” (Bioorg Med Chem, 2007).
